Measurements from different studies.
Each line is one published result; the experiments were not run side by side.
Target: Megakaryocyte-associated tyrosine-protein kinase (MATK, Homo sapiens, UniProt P42679)
One construct used (P42679 1-507): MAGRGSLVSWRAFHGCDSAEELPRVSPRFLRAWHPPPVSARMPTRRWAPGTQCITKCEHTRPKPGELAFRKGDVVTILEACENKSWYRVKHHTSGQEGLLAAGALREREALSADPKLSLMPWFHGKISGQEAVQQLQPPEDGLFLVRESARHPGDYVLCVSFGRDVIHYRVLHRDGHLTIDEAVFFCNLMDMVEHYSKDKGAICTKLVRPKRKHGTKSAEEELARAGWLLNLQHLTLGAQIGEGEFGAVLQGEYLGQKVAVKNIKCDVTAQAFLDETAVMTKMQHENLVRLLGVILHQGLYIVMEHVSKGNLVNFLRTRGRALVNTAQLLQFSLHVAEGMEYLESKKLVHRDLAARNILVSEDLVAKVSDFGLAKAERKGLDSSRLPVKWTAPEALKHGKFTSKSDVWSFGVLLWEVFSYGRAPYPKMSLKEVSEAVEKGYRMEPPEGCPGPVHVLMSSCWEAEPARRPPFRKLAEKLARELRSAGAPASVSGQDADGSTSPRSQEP

SMILES	test	setting	quantity	result
O=c1[nH]c2ccccc2n1C1CCN(Cc2ccc(-c3[nH]c4cc5ncnc5cc4nc3-c3ccccc3)cc2)CC1	cell-free assay	0.5 µM	remaining signal	102%
COc1cc(Nc2ncc(F)c(Nc3ccc4c(n3)NC(=O)C(C)(C)O4)n2)cc(OC)c1OC	binding, competition with immobilised ligand	10 µM	inhibition	70%
Nc1ncc(-c2nc(N3CCOCC3)nc(N3CCOCC3)n2)c(C(F)F)n1	binding, competition with immobilised ligand	10 µM	remaining binding	100%
Cn1cncc1[C@](O)(COc1ccc(C#N)cc1-c1ccc(OC(F)(F)F)cc1)c1ccc(C#N)cc1	cell-free assay, competition with immobilised ligand	1 µM	remaining binding	98%
COc1ncccc1-c1cnn2ccc(N3CCN(C(=O)OC(C)C)CC3)nc12	binding, competition with immobilised ligand	1 µM	remaining binding	46%
Cn1cc(-c2cccc(N3CCc4c(sc5c4CC(C)(C)C5)C3=O)c2CO)cc(Nc2ccncn2)c1=O	enzyme activity, inhibitor	1 µM	inhibition	4%
Cc1nn(C)cc1-c1nc2c(N3CCN(Cc4ccc(Cl)cc4)CC3)c(Cl)cnc2[nH]1	binding, competition with immobilised ligand	1 µM	remaining binding	82%
Cn1cc(-c2cc(F)cc(N3CCn4c(cc5c4CCCC5)C3=O)c2CO)cc(Nc2ccc(N3CCN(C4COC4)CC3)cn2)c1=O	enzyme activity, inhibitor	0.1 µM	inhibition	9%
CC(C)(C)c1cc(C=C(C#N)C#N)cc(Br)c1O	enzyme activity, inhibitor	0.5 µM	remaining activity	102%
